Results on two molecules are retold here after ChEMBL document CHEMBL4312018, “Novel benzimidazole phosphonates as potential inhibitors of protein prenylation” (Bioorg Med Chem Lett, 2019).

Activity calls are given as the source filed them.

As a reminder, the IC50 is the concentration that inhibits the measured activity by half.

Experiment [1] has as its target T1, Farnesyl pyrophosphate synthase (Homo sapiens) (UniProt P14324).
T1 sequence (whole entry): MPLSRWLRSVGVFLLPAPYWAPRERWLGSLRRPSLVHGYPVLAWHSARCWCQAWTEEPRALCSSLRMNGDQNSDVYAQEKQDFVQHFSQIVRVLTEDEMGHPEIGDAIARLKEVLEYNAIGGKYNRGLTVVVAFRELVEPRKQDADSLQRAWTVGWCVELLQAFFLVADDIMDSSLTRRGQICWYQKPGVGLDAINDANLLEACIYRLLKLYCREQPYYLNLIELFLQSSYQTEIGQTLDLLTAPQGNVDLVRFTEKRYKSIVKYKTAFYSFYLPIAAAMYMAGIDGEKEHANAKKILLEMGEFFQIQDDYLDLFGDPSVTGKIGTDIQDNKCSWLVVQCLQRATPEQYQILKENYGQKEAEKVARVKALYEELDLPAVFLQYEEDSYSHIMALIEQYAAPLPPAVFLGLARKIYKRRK

Experiment [2] deals with T2, Geranylgeranyl transferase type-2 (Homo sapiens) (UniProt P53611+Q92696). Nature of the experiment: Inhibition of GGtase-2 in human cells assessed as minimum effective dose required for increase in intracellular lambda chain level after 48 hrs by ELISA. The class given is cell-based. The method in brief:
(§1)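 The lowest effective concentration in RPMI-8226 cells after 48 h requires both criteria below: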

Experiment [3] has as its target T3, Farnesyl pyrophosphate synthase (Homo sapiens, UniProt P14324).
T3 sequence (P14324 whole entry): T1 sequence (whole entry)
The experiment in a line: Inhibition of FDPS (unknown origin) using [14C] IPP and GPP as substrate preincubated for 10 mins followed by substrate addition and measured after 30 min by liquid scintillation counting method.

Experiment [4] has as its target T1, Farnesyl pyrophosphate synthase (Homo sapiens). The source holds these as a separate data set.
For experiment [5], the target named is T2, Geranylgeranyl transferase type-2 (Homo sapiens). The experiment in a line: Inhibition of GGTase-2 in human RPMI8226 cells assessed as ratio of calnexin to Rab6 level at 1 mM after 48 hrs by immunoblot analysis relative to control. The class given is cell-based. Put shortly: (§2)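 After 48 h treatment, RPMI-8226 cells were extracted with Triton X-114 to give a detergent (membrane) fraction, which was immunoblotted for Rab6. Rab6 band density was normalized to calnexin and expressed relative to untreated cells. Blots are representative of three independent studies.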
In general terms: In western blotting, separated proteins are transferred to a membrane and probed.

The target of experiment [6] is T4, Geranylgeranyl pyrophosphate synthase (Homo sapiens, UniProt O95749).
T4 sequence (O95749 whole entry): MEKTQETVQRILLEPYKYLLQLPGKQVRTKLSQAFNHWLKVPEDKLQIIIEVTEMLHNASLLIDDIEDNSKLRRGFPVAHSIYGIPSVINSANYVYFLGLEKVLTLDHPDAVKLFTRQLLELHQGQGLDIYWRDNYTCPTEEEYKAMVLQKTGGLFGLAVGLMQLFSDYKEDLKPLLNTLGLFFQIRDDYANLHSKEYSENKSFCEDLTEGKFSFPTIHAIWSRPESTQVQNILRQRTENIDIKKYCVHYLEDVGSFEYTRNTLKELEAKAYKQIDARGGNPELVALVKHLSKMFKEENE
The experiment in a line: Inhibition of GGDPS (unknown origin) using [14C] IPP and FPP as substrate preincubated for 10 mins followed by substrate addition and measured after 30 min by liquid scintillation counting method.

For experiment [7], the target named is T2, Geranylgeranyl transferase type-2 (Homo sapiens). The experiment in a line: Inhibition of GGtase-2 in human RPMI8226 cells assessed as increase in intracellular lambda light chain level at 1 to 5 mM incubated for 48 hrs […]. It counts as cell-based. The method in brief:
(§3)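 RPMI-8226 cells were incubated 48 h with the compound or medium alone. Intracellular lambda light chain was quantified by ELISA and expressed as percent of untreated control (mean ± SD, n=3). Significance versus control was judged by t-test, p<0.05.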

Experiment [8] concerns the target T5, Geranylgeranyl transferase type I (Homo sapiens) (UniProt P49354+P53609). The experiment in a line: Inhibition of GGtase-1 in human RPMI8226 cells assessed as disruption of Rap1a geranylgeranylation at 1 to 5 mM incubated for 48 hrs by immunoblot analysis. It counts as cell-based.
Experiment [9] deals with T2, Geranylgeranyl transferase type-2 (Homo sapiens). Nature of the experiment: Inhibition of GGTase-2 in human RPMI8226 cells assessed as ratio of calnexin to Rab6 level at […] after 48 hrs by immunoblot analysis relative to control. The class given is cell-based.
Experiment [10] concerns the target T6, Protein farnesyltransferase (Homo sapiens) (UniProt P49354+P49356). Nature of the experiment: Inhibition of FTase in human RPMI8226 cells assessed as disruption of H-ras farnesylation at 1 to 5 mM incubated for 48 hrs by immunoblot analysis. The class given is cell-based.
Experiment [11] deals with T7, Geranylgeranyl transferase type-2 (Rattus norvegicus, UniProt Q08602+Q08603).
T7 sequence (Q08603 whole entry): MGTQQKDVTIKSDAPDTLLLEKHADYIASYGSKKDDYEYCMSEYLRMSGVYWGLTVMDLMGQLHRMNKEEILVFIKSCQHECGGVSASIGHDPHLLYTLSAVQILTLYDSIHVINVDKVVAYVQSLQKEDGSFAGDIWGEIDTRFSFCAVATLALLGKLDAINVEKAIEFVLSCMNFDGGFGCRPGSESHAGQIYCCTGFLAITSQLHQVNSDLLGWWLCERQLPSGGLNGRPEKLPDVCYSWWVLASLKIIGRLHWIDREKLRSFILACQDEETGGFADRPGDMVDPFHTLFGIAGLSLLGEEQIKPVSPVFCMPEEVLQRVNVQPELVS
T7 sequence (Q08602 whole entry): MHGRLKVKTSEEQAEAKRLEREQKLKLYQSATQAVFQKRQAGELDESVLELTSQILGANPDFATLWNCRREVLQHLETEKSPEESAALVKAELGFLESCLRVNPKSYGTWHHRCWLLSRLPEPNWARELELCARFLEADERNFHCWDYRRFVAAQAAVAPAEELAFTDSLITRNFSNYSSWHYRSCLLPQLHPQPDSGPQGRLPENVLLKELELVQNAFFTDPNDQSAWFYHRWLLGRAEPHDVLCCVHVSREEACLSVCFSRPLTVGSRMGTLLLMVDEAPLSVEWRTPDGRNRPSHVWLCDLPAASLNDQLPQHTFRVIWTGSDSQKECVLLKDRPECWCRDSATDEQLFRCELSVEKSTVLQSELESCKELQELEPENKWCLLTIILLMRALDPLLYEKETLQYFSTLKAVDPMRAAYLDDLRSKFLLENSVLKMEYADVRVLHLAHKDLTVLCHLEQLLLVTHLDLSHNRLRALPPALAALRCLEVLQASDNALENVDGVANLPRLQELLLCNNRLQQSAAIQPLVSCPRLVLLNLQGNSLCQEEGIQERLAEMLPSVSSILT
The experiment in a line: Inhibition of recombinant rat RabGGTase expressed in Escherichia coli using Rab7 as substrate and [3H]geranylgeranyl pyrophosphate after 20 mins by liquid scintillation analysis.

Experiment [12] concerns the target geranylgeranyltransferase type-I (Rattus norvegicus, UniProt P53610+Q04631). Nature of the experiment: Inhibition of recombinant rat GGtase-1 expressed in Escherichia coli using dansyl-GCVLL as substrate after 1.5 hrs by spectrofluorimetric analysis.
For experiment [13], the target named is T2, Geranylgeranyl transferase type-2 (Homo sapiens). The experiment in a line: Inhibition of GGTase-2 in human RPMI8226 cells assessed as ratio of calnexin to Rab6 level at 5 mM after 48 hrs by immunoblot analysis relative to control. The class given is cell-based. Put shortly: as §2
Experiment [14] shares this target. The experiment in a line: Inhibition of GGtase-2 in human cells assessed as minimum effective dose causing => 20% decrease in Rab6 level after 48 hrs by immunoblot analysis. It counts as cell-based. Put shortly: as §1
Experiment [15] has as its target Protein farnesyltransferase (Rattus norvegicus, UniProt Q02293+Q04631). Nature of the experiment: Inhibition of recombinant rat FTase expressed in Escherichia coli using dansyl-GCVLS as substrate after 1.5 hrs by spectrofluorimetric analysis.
For experiment [16], the target named is T2, Geranylgeranyl transferase type-2 (Homo sapiens). Nature of the experiment: Inhibition of GGtase-2 in human RPMI8226 cells assessed as increase in intracellular lambda chain at =< 1 mM level after 48 hrs by ELISA. The class given is cell-based. The method in brief: as §3
A general note: In an ELISA, binding on a coated surface is turned into a signal by an enzyme label.

For experiment [17], the target named is T5, Geranylgeranyl transferase type I (Homo sapiens). Nature of the experiment: Inhibition of GGtase-1 in human RPMI8226 cells assessed as disruption of Rap1a geranylgeranylation after 48 hrs immunoblot analysis. The class given is cell-based.
The target of experiment [18] is T1, Farnesyl pyrophosphate synthase (Homo sapiens). Nature of the experiment: Inhibition of FDPS in human RPMI8226 cells assessed as unmodified Rap1a level at =< 1 mM after 48 hrs by immunoblot analysis. It counts as cell-based. The method in brief:
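RPMI-8226 cells were exposed for 48 h. The lowest effective concentration counts only when two read-outs agree. Unmodified Rap1a must be visible on immunoblot of whole-cell lysate, using an antibody that detects only unmodified protein.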

Experiment [19] has as its target T8, geranylgeranyltransferase type-I (Rattus norvegicus) (UniProt P53610+Q04631). Nature of the experiment: Activation of recombinant rat GGtase-1 expressed in Escherichia coli assessed as enzyme activity at 1000 uM using dansyl-GCVLL as substrate after 1.5 hrs by spectrofluorimetric analysis relative to control.
Experiment [20] addresses T8, geranylgeranyltransferase type-I (Rattus norvegicus). The experiment in a line: Activation of recombinant rat GGtase-1 expressed in Escherichia coli using dansyl-GCVLL as substrate after 1.5 hrs by spectrofluorimetric analysis.
For experiment [21], the target named is T6, Protein farnesyltransferase (Homo sapiens). Nature of the experiment: Inhibition of FTase in human RPMI8226 cells assessed as disruption of H-ras farnesylation after 48 hrs by immunoblot analysis. It counts as cell-based.
For another experiment, the species on record is Homo sapiens. The experiment in a line: Selectivity ratio of IC50 for GGDPS (unknown origin) to IC50 for FDPS (unknown origin).
The target in experiment [22] is T2, Geranylgeranyl transferase type-2 (Homo sapiens). Nature of the experiment: Inhibition of GGtase-2 in human RPMI8226 cells assessed as decrease in Rab6 level at =< 1 mM after 48 hrs by immunoblot analysis relative to control. It counts as cell-based. The method in brief:
as §2

The target in experiment [23] is T1, Farnesyl pyrophosphate synthase (Homo sapiens). Nature of the experiment: Inhibition of FDPS in human RPMI8226 cells assessed as increase in intracellular lambda chain level at =< 1mM after 48 hrs by ELISA. The class given is cell-based. Put shortly:
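RPMI-8226 cells were exposed for 48 h, and intracellular lambda light chain was measured by ELISA as percent of untreated control. The lowest effective concentration also requires unmodified Rap1a to be visible on whole-cell-lysate immunoblot with an unmodified-specific antibody. The ELISA rise must be statistically significant.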

For the molecule `O=C(O)C(Cn1cnc2ccccc21)P(=O)(O)O` (centres undefined), the LED in experiment [1], in [2], in [4] and in experiment [14] was 1 mM in each case. For the same molecule, the IC50 is more than 100 µM in experiment [3]; more than 100 µM in experiment [6]; 198 µM in [11]; more than 1000 µM in experiment [12]; 125 µM in experiment [15]. Also, the fold change (FC) in experiment [5] is 0.6; in [13] it was 0.3. The inhibition result in [7] was “Active”. The inhibition entry in experiment [8] and in experiment [10] was “inactive” in each case. The FC in [9] turned out to be 0.4.
On to `Cc1cc2ncn(CC(P(=O)(O)O)P(=O)(O)O)c2cc1C`, for which the inhibition entry in experiment [16], in [17], in experiment [18], in experiment [21], in experiment [22] and in [23] was “inactive” throughout. The concentration for half-maximal inhibition (IC50) in experiment [3] is 0.69 µM; in [6], 41 µM; in experiment [11], 534 µM; in [12], more than 1000 µM; in experiment [15], more than 1000 µM. Further, the Activity is 560% in experiment [19] and “Dose-dependent effect” in experiment [20]. The Ratio IC50 in the experiment listed under Homo sapiens was 59.
